In test [1] the target is T1, Protein kinase C epsilon type (Homo sapiens) (UniProt Q02156).
T1 sequence (whole entry): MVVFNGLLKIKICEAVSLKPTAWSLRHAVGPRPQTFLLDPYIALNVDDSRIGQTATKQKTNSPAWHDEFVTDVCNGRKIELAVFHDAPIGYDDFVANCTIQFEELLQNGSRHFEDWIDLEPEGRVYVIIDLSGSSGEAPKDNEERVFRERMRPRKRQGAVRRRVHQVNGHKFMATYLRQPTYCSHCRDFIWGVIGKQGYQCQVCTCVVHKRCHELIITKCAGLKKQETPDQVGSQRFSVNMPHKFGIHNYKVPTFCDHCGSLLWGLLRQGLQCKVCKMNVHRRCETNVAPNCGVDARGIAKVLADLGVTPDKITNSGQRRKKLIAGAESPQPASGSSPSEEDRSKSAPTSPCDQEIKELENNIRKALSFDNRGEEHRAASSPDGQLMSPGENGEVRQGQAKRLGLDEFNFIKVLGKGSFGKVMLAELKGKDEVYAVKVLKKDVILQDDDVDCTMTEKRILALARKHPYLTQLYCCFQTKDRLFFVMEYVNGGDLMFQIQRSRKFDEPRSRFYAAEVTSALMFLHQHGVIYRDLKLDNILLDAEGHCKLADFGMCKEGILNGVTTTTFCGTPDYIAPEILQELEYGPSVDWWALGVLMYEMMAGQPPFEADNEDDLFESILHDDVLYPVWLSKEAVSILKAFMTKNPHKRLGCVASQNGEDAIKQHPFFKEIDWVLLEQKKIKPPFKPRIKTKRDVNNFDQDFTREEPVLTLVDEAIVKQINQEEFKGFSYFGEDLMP
Description: Inhibition of PKCepsilon at 1 uM; values are per cent of control.

Test [2] has as its target Death-associated protein kinase 2 (Homo sapiens) (UniProt Q9UIK4). As to the kind of experiment: Inhibition of DAPK2 at 0.1 uM; values are per cent of control.
Test [3] concerns the target T2, Ephrin type-A receptor 1 (Homo sapiens) (UniProt P21709).
T2 sequence (whole entry): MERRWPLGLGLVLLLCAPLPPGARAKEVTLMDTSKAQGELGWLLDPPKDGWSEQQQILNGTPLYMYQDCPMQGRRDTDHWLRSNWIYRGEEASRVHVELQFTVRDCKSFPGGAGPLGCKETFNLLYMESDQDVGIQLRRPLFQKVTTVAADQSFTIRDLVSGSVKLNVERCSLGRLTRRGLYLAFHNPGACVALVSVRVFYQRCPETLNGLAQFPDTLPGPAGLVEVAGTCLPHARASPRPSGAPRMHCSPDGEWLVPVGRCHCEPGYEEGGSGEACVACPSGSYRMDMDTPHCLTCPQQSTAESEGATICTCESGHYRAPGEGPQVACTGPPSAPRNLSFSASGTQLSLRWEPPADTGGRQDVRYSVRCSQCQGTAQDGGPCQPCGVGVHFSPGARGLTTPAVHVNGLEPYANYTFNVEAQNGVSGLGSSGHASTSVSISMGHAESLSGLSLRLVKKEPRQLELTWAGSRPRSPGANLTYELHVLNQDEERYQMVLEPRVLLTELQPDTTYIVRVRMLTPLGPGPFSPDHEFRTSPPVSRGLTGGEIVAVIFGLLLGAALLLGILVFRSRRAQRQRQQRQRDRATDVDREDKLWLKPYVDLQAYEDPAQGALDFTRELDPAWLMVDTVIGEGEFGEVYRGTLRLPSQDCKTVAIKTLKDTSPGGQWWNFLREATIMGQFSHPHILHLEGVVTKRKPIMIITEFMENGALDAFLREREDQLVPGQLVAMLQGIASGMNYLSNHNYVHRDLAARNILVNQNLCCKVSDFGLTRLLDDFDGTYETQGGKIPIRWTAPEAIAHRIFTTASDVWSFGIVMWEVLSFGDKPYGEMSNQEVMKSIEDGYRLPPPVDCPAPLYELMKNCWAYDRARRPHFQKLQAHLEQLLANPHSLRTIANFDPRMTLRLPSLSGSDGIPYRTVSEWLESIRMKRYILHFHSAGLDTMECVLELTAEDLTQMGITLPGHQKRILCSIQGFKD
Description: Inhibition of EphA1 at 0.1 uM; values are per cent of control.

The target in test [4] is T3, Ephrin type-B receptor 1 (Homo sapiens) (UniProt P54762).
T3 sequence (whole entry): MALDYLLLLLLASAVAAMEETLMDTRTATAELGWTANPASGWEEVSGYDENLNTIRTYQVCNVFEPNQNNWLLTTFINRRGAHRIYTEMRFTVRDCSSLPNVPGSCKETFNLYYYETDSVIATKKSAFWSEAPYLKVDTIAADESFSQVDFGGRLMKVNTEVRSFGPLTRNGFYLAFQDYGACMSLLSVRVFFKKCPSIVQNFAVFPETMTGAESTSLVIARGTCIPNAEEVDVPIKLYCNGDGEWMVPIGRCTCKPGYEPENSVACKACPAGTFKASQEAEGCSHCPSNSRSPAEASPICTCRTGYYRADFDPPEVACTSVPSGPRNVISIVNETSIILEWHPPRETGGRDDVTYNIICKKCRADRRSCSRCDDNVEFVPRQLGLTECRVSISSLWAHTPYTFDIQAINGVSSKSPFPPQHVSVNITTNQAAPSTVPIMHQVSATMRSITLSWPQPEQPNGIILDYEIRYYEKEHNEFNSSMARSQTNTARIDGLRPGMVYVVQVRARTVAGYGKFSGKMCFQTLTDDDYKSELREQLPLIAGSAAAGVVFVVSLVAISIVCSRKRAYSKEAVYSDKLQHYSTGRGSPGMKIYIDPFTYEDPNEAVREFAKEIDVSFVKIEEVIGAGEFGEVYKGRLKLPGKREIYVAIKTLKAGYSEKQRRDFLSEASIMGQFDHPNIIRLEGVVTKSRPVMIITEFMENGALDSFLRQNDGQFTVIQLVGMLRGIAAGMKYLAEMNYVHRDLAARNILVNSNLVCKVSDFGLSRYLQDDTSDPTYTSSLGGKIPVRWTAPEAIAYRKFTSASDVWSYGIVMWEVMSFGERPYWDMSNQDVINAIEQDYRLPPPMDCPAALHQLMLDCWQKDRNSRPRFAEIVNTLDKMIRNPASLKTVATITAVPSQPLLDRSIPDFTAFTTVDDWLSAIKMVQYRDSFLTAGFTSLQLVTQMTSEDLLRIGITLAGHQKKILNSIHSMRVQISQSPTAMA
Description: Inhibition of EphB1 at 1 uM; values are per cent of control.

Test [5] has as its target Tyrosine-protein kinase Lck (Homo sapiens) (UniProt P06239). Description: Inhibition of Lck at 1 uM. A digest of the protocol: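 Single-point screen within a 108-kinase selectivity panel. Each kinase was tested with inhibitor at 0.1 and 1.0 micromolar, and activity was recorded as percent inhibition.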
Test [6] addresses Serine/threonine-protein kinase PLK2 (Homo sapiens) (UniProt Q9NYY3). Description: Inhibition of Snk at 1 uM.
The nature of test [7]: Inhibition of MAPK2 at 1 uM. The note with it: values are per cent of control.

Each structure is given as a SMILES string.

What is called residual activity is the signal under treatment as a percentage of the control signal. As usually defined, the inhibition is the drop in the measured response relative to a control, in per cent. Low readings indicate a weak effect, high ones a strong effect.

Chain of Tyrosine-protein kinase Lck (Homo sapiens) (P06239 2-509 limits assumed): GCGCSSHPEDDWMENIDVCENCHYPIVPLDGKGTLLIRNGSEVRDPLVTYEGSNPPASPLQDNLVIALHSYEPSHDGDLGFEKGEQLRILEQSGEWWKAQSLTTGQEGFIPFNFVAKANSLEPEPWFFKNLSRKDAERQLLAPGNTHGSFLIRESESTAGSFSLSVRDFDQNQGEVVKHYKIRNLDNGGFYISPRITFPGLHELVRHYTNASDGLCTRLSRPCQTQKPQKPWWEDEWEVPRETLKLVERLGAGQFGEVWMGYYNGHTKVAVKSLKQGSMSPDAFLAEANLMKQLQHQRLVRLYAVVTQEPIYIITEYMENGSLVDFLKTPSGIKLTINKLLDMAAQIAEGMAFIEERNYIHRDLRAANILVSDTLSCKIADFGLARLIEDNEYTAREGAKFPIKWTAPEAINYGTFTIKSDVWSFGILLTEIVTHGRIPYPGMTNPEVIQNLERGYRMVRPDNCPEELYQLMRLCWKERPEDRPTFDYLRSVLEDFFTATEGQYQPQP
Chain of Serine/threonine-protein kinase PLK2 (Homo sapiens) (Q9NYY3 whole entry, looked up): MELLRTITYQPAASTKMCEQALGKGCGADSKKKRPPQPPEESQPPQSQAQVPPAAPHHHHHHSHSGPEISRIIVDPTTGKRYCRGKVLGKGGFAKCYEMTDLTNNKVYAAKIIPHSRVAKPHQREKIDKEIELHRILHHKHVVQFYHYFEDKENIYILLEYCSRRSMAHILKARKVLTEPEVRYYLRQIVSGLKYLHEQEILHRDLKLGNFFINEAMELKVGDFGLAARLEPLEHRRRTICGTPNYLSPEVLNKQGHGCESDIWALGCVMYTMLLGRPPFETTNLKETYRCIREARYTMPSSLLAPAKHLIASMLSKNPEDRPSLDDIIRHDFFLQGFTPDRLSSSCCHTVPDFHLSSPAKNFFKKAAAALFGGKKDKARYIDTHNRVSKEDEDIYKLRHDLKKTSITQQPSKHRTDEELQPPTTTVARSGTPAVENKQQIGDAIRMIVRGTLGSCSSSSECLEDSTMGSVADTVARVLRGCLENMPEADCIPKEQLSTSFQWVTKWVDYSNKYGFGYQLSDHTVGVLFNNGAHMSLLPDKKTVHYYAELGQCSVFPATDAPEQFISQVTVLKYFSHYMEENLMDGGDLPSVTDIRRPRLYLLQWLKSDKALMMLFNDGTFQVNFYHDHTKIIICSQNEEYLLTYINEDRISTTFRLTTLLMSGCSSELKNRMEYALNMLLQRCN
Chain of Death-associated protein kinase 2 (Homo sapiens) (Q9UIK4 whole entry, looked up): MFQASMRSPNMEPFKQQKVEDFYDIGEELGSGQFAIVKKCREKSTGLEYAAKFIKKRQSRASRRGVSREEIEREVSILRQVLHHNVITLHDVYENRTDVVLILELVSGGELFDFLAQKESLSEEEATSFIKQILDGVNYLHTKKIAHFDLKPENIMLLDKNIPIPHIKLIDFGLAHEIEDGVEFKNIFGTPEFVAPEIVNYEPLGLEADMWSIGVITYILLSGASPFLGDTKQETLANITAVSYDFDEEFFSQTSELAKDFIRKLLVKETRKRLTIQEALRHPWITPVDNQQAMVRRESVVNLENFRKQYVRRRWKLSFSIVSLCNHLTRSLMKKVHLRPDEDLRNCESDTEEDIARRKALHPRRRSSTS

Take `Cc1ccc2cc(-c3n[nH]c4ccc(NC5CCNC5)cc34)[nH]c2c1` (centres undefined): the residual activity in test [1] stood at 21%; in test [2], 91%; in test [3], 39%; in test [4], 5%; in test [7], 64%. Further, the inhibition in test [5] was 0%; in test [6] it was 76%.
With `Cc1ccc2cc(-c3n[nH]c4ccc(NC5CCN(Cc6ccccc6)CC5)cc34)[nH]c2c1`, the residual activity in test [1] turned out to be 67%; in test [2], 106%; in test [3] it was 64%; in test [4] it was 12%; in test [7], 84%. The inhibition amounted to 9% in test [5] and 87% in test [6].

These data come from ChEMBL document CHEMBL1681705, “Optimisation of ITK inhibitors through successive iterative design cycles” (Bioorg Med Chem Lett, 2011).
